According to ChEMBL document CHEMBL2375300, “New potent calcimimetics: II. Discovery of benzothiazole trisubstituted ureas” (Bioorg Med Chem Lett, 2013):
Activity calls are given as the source filed them. No cut-off for these calls is given here.

Experiments:
[1] = biological target: T1, Extracellular calcium-sensing receptor (Homo sapiens, UniProt P41180); assay: Positive allosteric modulation of human CaSR expressed in CHO cells assessed as increase in intracellular calcium level after 5 hrs by luciferase reporter gene assay; type: functional, cell-based
T1 sequence (P41180 whole entry): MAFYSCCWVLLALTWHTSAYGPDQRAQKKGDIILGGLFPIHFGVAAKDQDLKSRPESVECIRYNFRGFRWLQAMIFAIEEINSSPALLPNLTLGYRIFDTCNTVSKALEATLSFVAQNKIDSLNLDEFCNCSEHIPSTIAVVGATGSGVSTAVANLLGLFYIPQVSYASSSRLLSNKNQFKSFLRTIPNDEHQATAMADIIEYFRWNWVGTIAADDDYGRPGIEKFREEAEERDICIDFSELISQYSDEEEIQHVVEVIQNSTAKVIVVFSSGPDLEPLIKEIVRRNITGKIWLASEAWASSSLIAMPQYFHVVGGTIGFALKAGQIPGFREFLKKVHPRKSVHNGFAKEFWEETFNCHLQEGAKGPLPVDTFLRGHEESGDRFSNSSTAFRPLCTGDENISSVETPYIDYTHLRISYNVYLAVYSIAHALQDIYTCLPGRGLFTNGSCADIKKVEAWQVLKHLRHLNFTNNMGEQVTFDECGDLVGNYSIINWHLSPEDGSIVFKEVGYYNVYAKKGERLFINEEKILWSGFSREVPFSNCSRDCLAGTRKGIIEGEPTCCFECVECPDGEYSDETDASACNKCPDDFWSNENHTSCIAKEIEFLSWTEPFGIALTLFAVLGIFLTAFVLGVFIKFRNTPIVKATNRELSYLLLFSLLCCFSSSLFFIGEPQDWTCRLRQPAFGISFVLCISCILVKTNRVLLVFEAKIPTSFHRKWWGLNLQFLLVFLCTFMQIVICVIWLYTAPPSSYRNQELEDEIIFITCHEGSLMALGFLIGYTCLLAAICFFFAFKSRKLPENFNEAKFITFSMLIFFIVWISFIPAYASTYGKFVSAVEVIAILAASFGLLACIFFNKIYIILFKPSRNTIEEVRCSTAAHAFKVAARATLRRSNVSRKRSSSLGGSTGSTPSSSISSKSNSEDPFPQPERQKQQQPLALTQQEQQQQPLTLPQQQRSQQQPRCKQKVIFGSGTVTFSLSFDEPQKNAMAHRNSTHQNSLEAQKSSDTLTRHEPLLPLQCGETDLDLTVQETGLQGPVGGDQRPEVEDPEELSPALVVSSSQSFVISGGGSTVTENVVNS
Procedure, shortened: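 CHO cells stably transfected with human CaSR and a luciferase reporter (clone ET8-5-5) were seeded at 50K/well, grown 24 h, then serum-starved overnight. Cells were exposed for 5 h at 37 °C to compound dilutions crossed with a CaCl2 range, in HEPES pH 7.4 buffer with 0.3 mM CaCl2 baseline. Luminescence was read. EC50 was taken at 2 mM calcium, n ≥ 1.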

[2] = biological target: Voltage-gated inwardly rectifying potassium channel KCNH2 (Homo sapiens, UniProt Q12809); assay: Inhibition of human ERG at 10 uM
Salmonella typhimurium = assay: Genotoxicity in Salmonella typhimurium at 10 uM by Ames test; type: toxicity, organism-based; conditions: salmonella enterica subsp. enterica serovar typhimurium
Rattus norvegicus [3] = assay: Antihyperparathyroidism activity in Sprague-Dawley rat chronic renal failure model assessed as increase in serum phosphorus level at 10 mg/kg, po after 24 hrs; type: functional, organism-based; set-up: dose 10 mg/kg
Procedure, shortened: (§1)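 One week later each received one oral gavage of 10 mg/kg in 0.5% methylcellulose (5 mL/kg), or vehicle alone. Rats were fasted 24 h before decapitation at 2, 6 or 24 h. Serum PTH was measured by rat IRMA, and Ca and P by chemistry analyzer. n = 9–12, ANOVA/t-test against CRF vehicle.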

[4] = biological target: T2, Extracellular calcium-sensing receptor (Homo sapiens) (UniProt P41180); assay: Ratio of R-568 EC50 to compound EC50 for positive allosteric modulation of human CaSR
T2 sequence (whole entry): T1 sequence (P41180 whole entry)

Rattus norvegicus [5] = assay: Toxicity in Sprague-Dawley rat chronic renal failure model assessed as decrease in serum calcium level at 10 mg/kg/day, po administered for 2 months measured 24 hrs post last dose relative to vehicle-treated control; type: organism-based; set-up: route oral; conditions: in vivo
Procedure, shortened: (§2)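 Male Sprague–Dawley rats with 5/6 nephrectomy were dosed orally once daily at 10 or 30 mg/kg/day in 0.5% methylcellulose (5 mL/kg), or given vehicle. Dosing ran about 2 months, starting after a post-surgery untreated period. Rats were fasted and killed by decapitation 24 h after the last dose. Serum PTH was measured by rat IRMA and Ca by chemistry analyzer. n = 6–10, compared with CRF vehicle.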

[6] = Metabolic stability in serum (unknown origin) at pH 2 to 12; type: ADME
Rattus norvegicus [7] = assay: Antihyperparathyroidism activity in Sprague-Dawley rat chronic renal failure model assessed as […] at 10 mg/kg/day, po administered for 2 months measured 24 hrs post last dose relative to vehicle-treated control; type: functional; procedure, shortened: as §2
Rattus norvegicus [8] = assay: Toxicity in Sprague-Dawley rat chronic renal failure model assessed as mortality at 10 to 30 mg/kg/day, po administered for 2 months measured 24 hrs post last dose; type: organism-based; set-up: route oral; conditions: in vivo
Procedure, shortened: (§3)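 After an untreated interval, they were gavaged once daily with the dihydrochloride salt in 0.5% methylcellulose, or with vehicle at 5 mL/kg. Mortality and side effects were monitored during treatment. Rats were fasted 24 h, then decapitated, and the aorta was examined histologically for calcification.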

Rattus norvegicus [9] = assay: Toxicity in Sprague-Dawley rat chronic renal failure model assessed as side effects at 10 to 30 mg/kg/day, po administered for 2 months measured 24 hrs post last dose; type: organism-based; set-up: route oral; conditions: in vivo; procedure, shortened: as §3
[10] = Half life in Sprague-Dawley rat chronic renal failure model at 0.3 mg/kg, iv; type: ADME, organism-based; set-up: dose 0.3 mg/kg, route intravenous; conditions: in vivo
Procedure, shortened: (§4)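 Single intravenous dose of 0.3 mg/kg given to chronic renal failure rats. AUC, Cmax, clearance, volume of distribution and half-life were derived from the plasma exposure.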

[11] = Cmax in Sprague-Dawley rat chronic renal failure model at 0.3 mg/kg, iv; type: ADME, organism-based; set-up: dose 0.3 mg/kg, route intravenous; conditions: in vivo; procedure, shortened: as §4
[12] = AUC in Sprague-Dawley rat chronic renal failure model at 0.3 mg/kg, iv; type: ADME, organism-based; set-up: dose 0.3 mg/kg, route intravenous; conditions: in vivo; procedure, shortened: as §4
Rattus norvegicus [13] = assay: Clearance in Sprague-Dawley rat at 0.3 mg/kg, iv; type: ADME, organism-based; set-up: dose 0.3 mg/kg, route intravenous; conditions: in vivo
Rattus norvegicus [14] = assay: Toxicity in Sprague-Dawley rat chronic renal failure model assessed as decrease in serum calcium level at 10 mg/kg/day, po administered for 2 months measured 24 hrs post last dose (reference value: 4%); type: organism-based; set-up: route oral; scale not given: the % may be the effect or the level left; conditions: in vivo, 30 mg/kg, in the assay text read “at 30 mg/kg/day” for “at 10 mg/kg/day”; procedure, shortened: as §2
[15] = Metabolic stability in intestinal fluid (unknown origin) at pH 2 to 12; type: ADME; conditions: simulated gi fluid
Rattus norvegicus [16] = assay: Antihyperparathyroidism activity in Sprague-Dawley rat chronic renal failure model assessed as decrease in serum PTH level at 10 mg/kg, po after 6 hrs relative to vehicle-treated control; type: functional; set-up: scale not given: the % may be the effect or the level left; procedure, shortened: as §1
[17] = Aqueous solubility of the compound at pH 2; type: physicochemical
Procedure, shortened: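 Aqueous solubility measured at pH 2.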

[18] = Volume of distribution in Sprague-Dawley rat chronic renal failure model at 0.3 mg/kg, iv; type: ADME, organism-based; set-up: dose 0.3 mg/kg, route intravenous; conditions: in vivo; procedure, shortened: as §4
Rattus norvegicus [19] = assay: Toxicity in Sprague-Dawley rat chronic renal failure model assessed as aortic calcification at 10 to 30 mg/kg/day, po administered for 2 months measured 24 hrs post last dose by histological analysis; type: organism-based, Aorta; set-up: route oral; conditions: in vivo; procedure, shortened: as §3
Rattus norvegicus [20] = assay: Antihyperparathyroidism activity in Sprague-Dawley rat chronic renal failure model assessed as decrease in serum PTH level at 10 mg/kg, po after 24 hrs relative to vehicle-treated control; type: functional; set-up: scale not given: the % may be the effect or the level left; procedure, shortened: as §1
Rattus norvegicus [21] = assay: Antihyperparathyroidism activity in Sprague-Dawley rat chronic renal failure model assessed as […] at 30 mg/kg/day, po administered for 2 months measured 24 hrs post last dose relative to vehicle-treated control; type: functional; procedure, shortened: as §2
[22] = Clearance in Sprague-Dawley rat chronic renal failure model at 0.3 mg/kg, iv; type: ADME, organism-based; set-up: dose 0.3 mg/kg, route intravenous; conditions: in vivo; procedure, shortened: as §4
Rattus norvegicus [23] = assay: Toxicity in Sprague-Dawley rat chronic renal failure model assessed as decrease in serum calcium level at 10 mg/kg, po after 24 hrs; type: organism-based; set-up: dose 10 mg/kg, route oral; conditions: in vivo; procedure, shortened: as §1
Rattus norvegicus [24] = assay: Antihyperparathyroidism activity in Sprague-Dawley rat chronic renal failure model assessed as decrease in serum PTH level at 10 mg/kg, po after 2 hrs relative to vehicle-treated control; type: functional; set-up: scale not given: the % may be the effect or the level left; procedure, shortened: as §1

Sequence of Voltage-gated inwardly rectifying potassium channel KCNH2 (Q12809 whole entry): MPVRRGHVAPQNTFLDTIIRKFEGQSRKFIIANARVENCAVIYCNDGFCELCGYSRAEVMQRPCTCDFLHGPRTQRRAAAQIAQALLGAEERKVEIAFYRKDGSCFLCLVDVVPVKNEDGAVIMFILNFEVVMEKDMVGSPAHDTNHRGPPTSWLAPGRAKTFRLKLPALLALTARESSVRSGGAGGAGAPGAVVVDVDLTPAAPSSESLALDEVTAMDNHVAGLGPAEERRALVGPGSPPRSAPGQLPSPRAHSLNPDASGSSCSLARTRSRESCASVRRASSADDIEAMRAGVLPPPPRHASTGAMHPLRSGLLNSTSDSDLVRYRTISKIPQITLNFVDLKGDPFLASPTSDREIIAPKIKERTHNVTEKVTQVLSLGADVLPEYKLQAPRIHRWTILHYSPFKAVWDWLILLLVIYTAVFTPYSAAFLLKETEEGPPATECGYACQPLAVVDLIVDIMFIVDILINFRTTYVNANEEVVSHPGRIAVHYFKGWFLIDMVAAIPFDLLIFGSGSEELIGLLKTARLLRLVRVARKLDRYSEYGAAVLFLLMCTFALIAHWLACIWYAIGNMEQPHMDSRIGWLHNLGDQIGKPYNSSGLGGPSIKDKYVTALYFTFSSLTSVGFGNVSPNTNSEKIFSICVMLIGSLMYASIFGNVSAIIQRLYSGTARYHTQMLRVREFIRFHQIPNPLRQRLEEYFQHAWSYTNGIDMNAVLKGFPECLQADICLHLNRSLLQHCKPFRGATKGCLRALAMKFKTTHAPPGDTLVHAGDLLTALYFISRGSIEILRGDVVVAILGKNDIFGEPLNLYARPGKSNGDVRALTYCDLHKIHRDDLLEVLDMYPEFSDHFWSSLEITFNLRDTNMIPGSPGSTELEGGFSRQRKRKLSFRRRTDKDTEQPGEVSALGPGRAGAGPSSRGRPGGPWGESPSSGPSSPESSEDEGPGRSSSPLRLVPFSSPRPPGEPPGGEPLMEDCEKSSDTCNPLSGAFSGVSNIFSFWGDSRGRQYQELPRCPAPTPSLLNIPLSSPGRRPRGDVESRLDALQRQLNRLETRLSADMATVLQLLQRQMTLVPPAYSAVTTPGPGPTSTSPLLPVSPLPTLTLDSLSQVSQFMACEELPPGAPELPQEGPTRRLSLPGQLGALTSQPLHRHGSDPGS

SMILES	EC50 [1] [nM]	further results
Cc1noc(NC(=O)N(CCC(c2ccccc2)c2ccccc2)CCN2CCOCC2)c1C	1700	
O=C(Nc1nc2ccccc2s1)N(CCC(c1ccccc1)c1ccccc1)CCN1CCOCC1 [listing 1 of 2 here]	20	inhibition (INH) [2]: Active; Activity (Salmonella typhimurium): Non-toxic
COc1cc(C)nc(NC(=O)N(CCC(c2ccccc2)c2ccccc2)CCN2CCOCC2)n1	400	
O=C(Nc1nc2ccccc2s1)N(CCC(c1ccccc1)c1ccccc1)CCN1CCOCC1 [listing 2 of 2 here]		Activity (Rattus norvegicus [3]): Active; Ratio EC50 [4]: 4
Cc1cccc2sc(NC(=O)N(CCC(c3ccccc3)c3ccccc3)CCN3CCOCC3)nc12	600	
O=C(Nc1cnccn1)N(CCC(c1ccccc1)c1ccccc1)CCN1CCOCC1	450	
CCOC(=O)c1ccc2nc(NC(=O)N(CCC(c3ccccc3)c3ccccc3)CCN3CCOCC3)sc2c1	200	
O=C(Nc1cccnc1)N(CCC(c1ccccc1)c1ccccc1)CCN1CCOCC1	1000	
CN(C)CCNC(=O)c1ccc2nc(NC(=O)N(CCC(c3ccccc3)c3ccccc3)CCN3CCOCC3)sc2c1	200	
O=C(Nc1nccs1)N(CCC(c1ccccc1)c1ccccc1)CCN1CCOCC1	300	
Cl.Cl.O=C(Nc1nc2ccccc2s1)N(CCC(c1ccccc1)c1ccccc1)CCN1CCOCC1		Activity (Rattus norvegicus [5]): Non-toxic; Stability [6]: Stable; Activity (Rattus norvegicus [7]): -76%; Activity (Rattus norvegicus [8]): Non-toxic; Activity (Rattus norvegicus [9]): Non-toxic; half-life [10]: 6.73 h; Cmax [11]: 546 ng/mL; AUC [12]: 162 ng·h/mL; clearance (Rattus norvegicus [13]): 82.7 mL/min/kg; Activity (Rattus norvegicus [14]): 9%; Stability [15]: Stable; Activity (Rattus norvegicus [16]): -75%; solubility [17]: 300 µg/mL; Vd [18]: 5.17 L/kg; Activity (Rattus norvegicus [19]): Non-toxic; Activity (Rattus norvegicus [20]): -49%; Activity (Rattus norvegicus [21]): -88%; clearance [22]: 30.8 mL/min/kg; Activity (Rattus norvegicus [23]): Non-toxic; Activity (Rattus norvegicus [24]): 95%
CCOc1ccc2nc(NC(=O)N(CCC(c3ccccc3)c3ccccc3)CCN3CCOCC3)sc2c1	1000	
O=C(Nc1nc2ccccc2n1Cc1ccccc1)N(CCC(c1ccccc1)c1ccccc1)CCN1CCOCC1	300	
COC(=O)c1sccc1NC(=O)N(CCC(c1ccccc1)c1ccccc1)CCN1CCOCC1	400	

Continued, in another order:

EC50 [1] [nM]	SMILES	further results
30	CS(=O)(=O)Nc1ccc2nc(NC(=O)N(CCC(c3ccccc3)c3ccccc3)CCN3CCOCC3)sc2c1	
100	O=C(O)c1ccc2nc(NC(=O)N(CCC(c3ccccc3)c3ccccc3)CCN3CCOCC3)sc2c1	
200	Cc1cc(NC(=O)N(CCC(c2ccccc2)c2ccccc2)CCN2CCOCC2)no1	
150	Cn1c(NC(=O)N(CCC(c2ccccc2)c2ccccc2)CCN2CCOCC2)nc2ccccc21	
80	Cc1cc(C)nc(NC(=O)N(CCC(c2ccccc2)c2ccccc2)CCN2CCOCC2)c1	
90	O=C(Nc1nc2ccc(OC(F)(F)F)cc2s1)N(CCC(c1ccccc1)c1ccccc1)CCN1CCOCC1	
60	O=C(Nc1nc2ccccc2[nH]1)N(CCC(c1ccccc1)c1ccccc1)CCN1CCOCC1	
200	O=C(Nc1nccc(-c2nccs2)n1)N(CCC(c1ccccc1)c1ccccc1)CCN1CCOCC1	
80	O=C(Nc1nc2ccc(CO)cc2s1)N(CCC(c1ccccc1)c1ccccc1)CCN1CCOCC1	
40	COc1ccc2nc(NC(=O)N(CCC(c3ccccc3)c3ccccc3)CCN3CCOCC3)sc2c1	
200	O=C(Nc1nc2ccc(F)cc2s1)N(CCC(c1ccccc1)c1ccccc1)CCN1CCOCC1	
20	O=C(Nc1nc2c(Cl)cccc2s1)N(CCC(c1ccccc1)c1ccccc1)CCN1CCOCC1	
80	CS(=O)(=O)c1ccc2nc(NC(=O)N(CCC(c3ccccc3)c3ccccc3)CCN3CCOCC3)sc2c1	
80	O=C(Nc1nc2cc(Cl)ccc2o1)N(CCC(c1ccccc1)c1ccccc1)CCN1CCOCC1	
30	Cc1ccc2nc(NC(=O)N(CCC(c3ccccc3)c3ccccc3)CCN3CCOCC3)sc2c1	
30	CS(=O)(=O)Nc1ccc2sc(NC(=O)N(CCC(c3ccccc3)c3ccccc3)CCN3CCOCC3)nc2c1	
30	COc1cccc2sc(NC(=O)N(CCC(c3ccccc3)c3ccccc3)CCN3CCOCC3)nc12	
60	O=C(Nc1nc2ccc(Cl)cc2s1)N(CCC(c1ccccc1)c1ccccc1)CCN1CCOCC1	
